# Assays:
# [1] = Mutagenicity in Salmonella typhimurium TA98 at 5 to 500 ug/plate in absence of s9 mix by Ames test; format: toxicity; conditions: salmonella enterica subsp. enterica serovar typhimurium
# Procedure, shortened: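 Plate incorporation method at 5, 50 and 500 μg/plate, with and without S9 activation. At least three plates per dose, incubated 72 h at 37 °C, revertants counted. Mean revertants compared with vehicle and positive controls.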
# [2] = system: HCT-116; experiment: Induction of apoptosis in human HCT116 cells assessed as early apoptotic cells at 20 nM after 48 hrs by Annexin V-FITC/propidium iodide staining-based flow cytometric analysis (reference value: 1.33%); format: functional
# [3] = system: HCT-116; experiment: Induction of apoptosis in human HCT116 cells assessed as live cells at 20 nM after 48 hrs by Annexin V-FITC/propidium iodide staining-based flow cytometric analysis (reference value: 89.6%); format: functional
# [4] = AUC (0 to infinity) in ICR mouse at 30 mg/kg, po measured after 0.083 to 24 hrs by LC/MS/MS analysis; format: ADME, organism-based; design: dose 30 mg/kg, time infinity, route oral; conditions: in vivo
# Procedure, shortened: (§1)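 ICR mice; iv 3 mg/kg in 10% DMSO/saline (3 mice/group), blood at 0.033, 0.083, 0.25, 0.5, 1, 2, 4, 8, 12, 24 h; po 30 mg/kg as 0.5% cmc/0.3% Tween 80 suspension (5 mice/group), blood at 0.083–24 h. Plasma extracted with acetonitrile, LC/MS/MS; parameters by noncompartmental analysis.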
# [5] = system: HCT-116; experiment: Induction of cell cycle arrest in human HCT116 cells assessed as accumulation at G1 phase at 100 to 500 nM after 24 hrs by propidium iodide/RNase staining-based FACS analysis; format: functional
# Procedure, shortened: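 HCT116 cells cultured overnight in 6-well plates, exposed to compound at various concentrations for 24 h; FxCycle PI/RNase staining and flow cytometry for cell cycle phase distribution.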
# [6] = Cmax in ICR mouse at 30 mg/kg, po measured after 0.083 to 24 hrs by LC/MS/MS analysis; format: ADME, organism-based; design: dose 30 mg/kg, route oral; conditions: in vivo; procedure, shortened: as §1
# [7] = AUC (0 to t) in ICR mouse at 30 mg/kg, po measured after 0.083 to 24 hrs by LC/MS/MS analysis; format: ADME, organism-based; design: time upper 24 hr, dose 30 mg/kg, time lower 0.083 hr, route oral; conditions: in vivo; procedure, shortened: as §1
# [8] = Toxicity in ip dosed ICR mouse assessed as maximum tolerated dose; format: organism-based; conditions: in vivo
# Procedure, shortened: (§2)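 Male ICR mice, 6−8 weeks old, given one dose; vehicle 0.5% cmc with Tween 80 for oral dosing, saline for intraperitoneal dosing. Clinical signs observed and body weights recorded for 7 consecutive days after dosing to set the maximum tolerated dose.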
# [9] = system: HCT-8; experiment: Antiproliferative activity against human HCT8 cells after 96 hrs by MTT assay; format: functional, cell-based; conditions: HCT-8, 96 h
# [10] = Toxicity in po dosed ICR mouse assessed as maximum tolerated dose; format: organism-based; conditions: in vivo; procedure, shortened: as §2
# [11] = AUC (0 to t) in ICR mouse at 3 mg/kg, iv measured after 0.033 to 24 hrs by LC/MS/MS analysis; format: ADME, organism-based; design: dose 3 mg/kg, time upper 24 hr, time lower 0.033 hr, route intravenous; conditions: in vivo; procedure, shortened: as §1
# [12] = system: HCT-116; experiment: Induction of apoptosis in human HCT116 cells assessed as early apoptotic cells at 100 nM after 48 hrs by Annexin V-FITC/propidium iodide staining-based flow cytometric analysis (reference value: 1.33%); format: functional
# [13] = target: Histone deacetylase 11 (Homo sapiens, UniProt Q96DB2); experiment: Inhibition of recombinant human full length HDAC11 expressed in baculovirus infected Sf9 insect cells using Ac-peptide as substrate preincubated for 15 mins followed by substrate addition and measured after 1 hr
# Histone deacetylase 11, sequence (Q96DB2 whole entry, canonical isoform): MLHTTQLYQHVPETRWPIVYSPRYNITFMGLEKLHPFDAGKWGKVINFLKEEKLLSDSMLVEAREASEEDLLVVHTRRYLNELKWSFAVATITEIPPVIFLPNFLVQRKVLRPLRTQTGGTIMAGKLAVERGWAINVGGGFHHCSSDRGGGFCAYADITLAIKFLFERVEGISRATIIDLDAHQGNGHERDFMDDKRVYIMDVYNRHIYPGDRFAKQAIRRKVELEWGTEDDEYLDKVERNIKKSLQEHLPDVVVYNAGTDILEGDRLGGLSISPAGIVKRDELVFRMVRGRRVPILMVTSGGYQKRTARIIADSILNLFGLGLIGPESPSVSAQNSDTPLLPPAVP
# Procedure, shortened: (§3)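 Recombinant HDAC isoforms mixed with serially diluted compound in assay buffer for 15 min at room temperature. Ac-peptide substrate then added and incubated 1 h at room temperature. Signal read on a plate reader; IC50 by curve fitting.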
# [14] = system: HGC-27; experiment: Antiproliferative activity against human HGC27 cells after 96 hrs by MTT assay; format: functional, cell-based; conditions: HGC-27, 96 h
# [15] = system: SW1990; experiment: Antiproliferative activity against human SW1990 cells after 96 hrs by MTT assay; format: functional, cell-based; conditions: SW1990, 96 h
# [16] = system: Bel-7402; experiment: Antiproliferative activity against human Bel7402 cells after 96 hrs by MTT assay; format: functional, cell-based; conditions: Bel-7402, 96 h
# [17] = system: HCT-116; experiment: Antiproliferative activity against human HCT116 cells after 96 hrs by MTT assay; format: functional, cell-based; conditions: HCT-116, 96 h
# [18] = system: HCT-116; experiment: Induction of apoptosis in human HCT116 cells assessed as live cells at 500 nM after 48 hrs by Annexin V-FITC/propidium iodide staining-based flow cytometric analysis (reference value: 89.6%); format: functional
# [19] = target: Voltage-gated inwardly rectifying potassium channel KCNH2 (Homo sapiens, UniProt Q12809); experiment: Inhibition of human ERG stably expressed in CHO cells by whole cell patch clamp method; format: cell-based
# Voltage-gated inwardly rectifying potassium channel KCNH2, sequence (Q12809 whole entry): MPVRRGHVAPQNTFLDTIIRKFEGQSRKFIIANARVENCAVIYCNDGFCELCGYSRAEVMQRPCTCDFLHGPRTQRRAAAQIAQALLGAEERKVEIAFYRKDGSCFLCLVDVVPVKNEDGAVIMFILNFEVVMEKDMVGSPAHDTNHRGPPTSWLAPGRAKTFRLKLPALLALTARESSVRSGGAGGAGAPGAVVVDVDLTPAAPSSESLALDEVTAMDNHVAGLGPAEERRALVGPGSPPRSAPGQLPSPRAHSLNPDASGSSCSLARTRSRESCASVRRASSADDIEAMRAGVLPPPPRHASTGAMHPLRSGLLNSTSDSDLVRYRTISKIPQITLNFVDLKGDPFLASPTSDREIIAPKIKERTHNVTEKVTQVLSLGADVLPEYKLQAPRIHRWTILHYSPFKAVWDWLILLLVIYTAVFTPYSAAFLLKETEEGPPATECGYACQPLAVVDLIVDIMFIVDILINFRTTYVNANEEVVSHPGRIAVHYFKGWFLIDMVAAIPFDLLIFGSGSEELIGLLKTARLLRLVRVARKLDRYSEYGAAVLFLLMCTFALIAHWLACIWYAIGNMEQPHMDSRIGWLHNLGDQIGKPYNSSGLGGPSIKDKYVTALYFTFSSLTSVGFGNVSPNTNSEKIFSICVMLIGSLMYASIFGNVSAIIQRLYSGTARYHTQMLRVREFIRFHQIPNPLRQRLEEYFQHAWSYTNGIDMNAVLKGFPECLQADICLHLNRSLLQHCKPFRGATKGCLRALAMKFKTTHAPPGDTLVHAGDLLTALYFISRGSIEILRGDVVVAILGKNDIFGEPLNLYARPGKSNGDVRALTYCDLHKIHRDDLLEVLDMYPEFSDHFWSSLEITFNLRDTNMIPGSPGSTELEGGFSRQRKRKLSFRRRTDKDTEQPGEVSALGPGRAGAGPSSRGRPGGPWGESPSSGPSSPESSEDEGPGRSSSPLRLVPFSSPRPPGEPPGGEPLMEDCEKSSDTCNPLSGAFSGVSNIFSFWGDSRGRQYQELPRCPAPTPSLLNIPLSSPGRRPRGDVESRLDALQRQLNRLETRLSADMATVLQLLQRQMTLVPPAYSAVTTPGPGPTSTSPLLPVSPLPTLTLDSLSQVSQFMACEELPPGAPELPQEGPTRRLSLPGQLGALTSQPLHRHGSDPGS
# Procedure, shortened: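 CHO cells stably expressing hERG, grown in F-12 (Ham)/GlutaMAX with 10% FBS, penicillin G, blasticidin S and hygromycin B. Expression induced with 1 μg/mL doxycycline, cells cultured 24 h, then recorded by whole-cell patch clamp.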
# [20] = target: Histone deacetylase 2 (Homo sapiens, UniProt Q92769); experiment: Inhibition of recombinant human full length HDAC2 expressed in baculovirus infected Sf9 insect cells using Ac-peptide as substrate preincubated for 15 mins followed by substrate addition and measured after 1 hr; procedure, shortened: as §3
# Histone deacetylase 2, sequence (Q92769 whole entry): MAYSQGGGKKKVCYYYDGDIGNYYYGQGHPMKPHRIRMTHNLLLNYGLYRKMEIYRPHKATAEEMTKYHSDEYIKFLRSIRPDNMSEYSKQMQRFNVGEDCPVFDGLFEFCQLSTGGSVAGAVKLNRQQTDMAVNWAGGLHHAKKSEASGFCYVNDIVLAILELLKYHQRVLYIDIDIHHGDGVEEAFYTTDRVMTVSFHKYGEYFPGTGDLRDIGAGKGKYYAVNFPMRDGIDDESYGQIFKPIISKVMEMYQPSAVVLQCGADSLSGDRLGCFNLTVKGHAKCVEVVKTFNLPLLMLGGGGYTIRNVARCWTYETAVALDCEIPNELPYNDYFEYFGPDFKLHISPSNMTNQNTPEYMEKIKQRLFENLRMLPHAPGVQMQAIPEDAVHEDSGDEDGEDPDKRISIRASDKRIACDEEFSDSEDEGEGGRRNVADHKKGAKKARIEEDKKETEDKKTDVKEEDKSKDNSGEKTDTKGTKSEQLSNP
# [21] = system: HCT-116; experiment: Induction of apoptosis in human HCT116 cells assessed as early apoptotic cells at 500 nM after 48 hrs by Annexin V-FITC/propidium iodide staining-based flow cytometric analysis (reference value: 1.33%); format: functional
# [22] = system: HCT-116; experiment: Induction of apoptosis in human HCT116 cells assessed as necrotic cells at 100 nM after 48 hrs by Annexin V-FITC/propidium iodide staining-based flow cytometric analysis (reference value: 5.23%); format: functional
# [23] = system: MDA-MB-453; experiment: Antiproliferative activity against human MDA-MB-453 cells after 96 hrs by MTT assay; format: functional, cell-based; conditions: MDA-MB-453, 96 h
# [24] = system: HCT-116; experiment: Induction of apoptosis in human HCT116 cells assessed as late apoptotic cells at 100 nM after 48 hrs by Annexin V-FITC/propidium iodide staining-based flow cytometric analysis (reference value: 3.87%); format: functional
# [25] = system: HCT-116; experiment: Induction of apoptosis in human HCT116 cells assessed as necrotic cells at 20 nM after 48 hrs by Annexin V-FITC/propidium iodide staining-based flow cytometric analysis (reference value: 5.23%); format: functional
# [26] = system: HCT-116; experiment: Induction of apoptosis in human HCT116 cells assessed as live cells at 100 nM after 48 hrs by Annexin V-FITC/propidium iodide staining-based flow cytometric analysis (reference value: 89.6%); format: functional
# [27] = Cmax in ICR mouse at 3 mg/kg, iv measured after 0.033 to 24 hrs by LC/MS/MS analysis; format: ADME, organism-based; design: dose 3 mg/kg, route intravenous; conditions: in vivo; procedure, shortened: as §1
# [28] = system: HepG2; experiment: Antiproliferative activity against human HepG2 cells after 96 hrs by MTT assay; format: functional, cell-based; conditions: HepG2, 96 h
# [29] = target: Phosphatidylinositol 4,5-bisphosphate 3-kinase catalytic subunit beta isoform (Homo sapiens, UniProt P42338); experiment: Inhibition of recombinant human PIK3CB using PIP2 as substrate incubated for 1 hr by ADP-glo assay
# Phosphatidylinositol 4,5-bisphosphate 3-kinase catalytic subunit beta isoform, sequence (P42338 whole entry, canonical isoform): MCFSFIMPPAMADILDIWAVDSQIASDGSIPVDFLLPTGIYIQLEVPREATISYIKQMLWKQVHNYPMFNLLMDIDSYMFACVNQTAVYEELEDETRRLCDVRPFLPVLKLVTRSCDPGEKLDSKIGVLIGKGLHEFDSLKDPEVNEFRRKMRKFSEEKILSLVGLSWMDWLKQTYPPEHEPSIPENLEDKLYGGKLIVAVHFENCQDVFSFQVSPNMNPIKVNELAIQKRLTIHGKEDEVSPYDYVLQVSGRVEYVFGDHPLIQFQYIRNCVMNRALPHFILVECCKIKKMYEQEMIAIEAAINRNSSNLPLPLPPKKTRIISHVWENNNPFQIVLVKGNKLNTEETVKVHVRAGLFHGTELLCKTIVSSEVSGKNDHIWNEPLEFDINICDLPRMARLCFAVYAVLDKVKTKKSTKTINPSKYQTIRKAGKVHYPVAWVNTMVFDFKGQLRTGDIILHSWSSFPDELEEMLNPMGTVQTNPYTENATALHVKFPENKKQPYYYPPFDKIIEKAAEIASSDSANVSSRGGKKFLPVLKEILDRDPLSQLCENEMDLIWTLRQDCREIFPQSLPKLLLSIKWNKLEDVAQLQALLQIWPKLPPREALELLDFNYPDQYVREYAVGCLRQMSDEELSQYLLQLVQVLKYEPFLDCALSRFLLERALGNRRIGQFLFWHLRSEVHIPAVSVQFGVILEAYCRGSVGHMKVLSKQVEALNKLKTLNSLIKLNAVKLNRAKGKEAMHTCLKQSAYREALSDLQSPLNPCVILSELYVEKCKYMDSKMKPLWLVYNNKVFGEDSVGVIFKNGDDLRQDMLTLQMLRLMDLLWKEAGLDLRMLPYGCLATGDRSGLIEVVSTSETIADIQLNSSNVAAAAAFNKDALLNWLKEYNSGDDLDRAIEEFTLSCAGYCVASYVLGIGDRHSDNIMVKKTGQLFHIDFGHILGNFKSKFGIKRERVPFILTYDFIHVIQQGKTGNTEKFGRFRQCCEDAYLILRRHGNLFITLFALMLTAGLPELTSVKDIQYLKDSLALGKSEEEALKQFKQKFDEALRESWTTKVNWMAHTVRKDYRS
# Procedure, shortened: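 Recombinant PI3Kβ, -γ or -δ, serially diluted compound, PIP2 substrate and ATP combined in kinase buffer. Incubated 1 h at room temperature in the dark, then stopped with ADP-Glo reagent. Luminescence read after kinase detection reagent; IC50 by curve fitting.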
# [30] = system: NCI-H1299; experiment: Antiproliferative activity against human NCI-H1299 cells after 96 hrs by MTT assay; format: functional, cell-based; conditions: NCI-H1299, 96 h
Compound,Activity [1],Activity [2] [%],Activity [3] [%],Activity [5],Cmax [6] [ng/mL],AUC(0-t) [7] [ng·h/mL],MTD [8] [mg/kg],IC50 [9] [nM],MTD [10] [mg/kg],AUC(0-t) [11] [ng·h/mL],Activity [12] [%],IC50 [13] [nM],IC50 [14] [nM],IC50 [15] [nM],IC50 [16] [nM],IC50 [17] [nM],IC90 [17] [nM],Activity [18] [%],IC50 [19] [nM],IC50 [20] [nM],other results
COc1ccc(-c2cc(OCCN(C)c3ncc(C(=O)NO)cn3)c3ncnc(C)c3c2)cn1,Non-Toxic,4.53,83.6,Dose-dependent effect,9.39,23.1,> 100,59,> 2000,133,16.8,> 1000,14,230,1600,7,2800,43.8,> 30000,3.4,AUC [4]: 51.4 ng·h/mL; Activity [21]: 29.1%; Activity [22]: 2.99%; IC50 [23]: 4 nM; Activity [24]: 9.92%; Activity [25]: 5.97%; Activity [26]: 70.2%; Cmax [27]: 417 ng/mL; IC50 [28]: 76 nM; IC50 [29]: 279 nM; IC50 [30]: 180 nM
COc1ncc(-c2cc(OCCCCCCC(=O)NO)c3ncnc(C)c3c2)cc1F,Non-Toxic,1.83,88.6,Dose-dependent effect,143,230,> 100,320,> 2000,551,6.56,> 1000,110,900,5200,150,48000,67.9,> 30000,3,AUC(0-inf) ([4]; ICR): 274 ng·h/mL; Activity [21]: 18.2%; Activity [22]: 4.64%; IC50 [23]: 300 nM; Activity [24]: 7.97%; Activity [25]: 4.1%; Activity [26]: 80.8%; Cmax [27]: 3050 ng/mL; IC50 [28]: 1100 nM; IC50 [29]: 101 nM; IC50 [30]: 1000 nM
